In ChEMBL document CHEMBL1122953, “Synthesis and antiarrhythmic and parasympatholytic properties of substituted phenols. 3. Modifications to the linkage region (region 3)” (1985) one finds Inhibition, Dose and DOSE data, which are given here for 24 compounds.

The source made the active and inactive calls. The calls are words filed in the database; no cut-off is given here.

The species named for one test is Cavia porcellus. As to the kind of experiment: Parasympatholytic activity and the % inhibition of guinea pig ileum contractile force at 4 mg/L of base was reported. Type of test: functional. The procedure, abridged:
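Isolated guinea pig ileum, electrically stimulated so contraction comes from acetylcholine released by postganglionic parasympathetic nerves. After about 60 min equilibration, tension was measured just before and during the steady-state response to drug at 4 mg/L. Result is % inhibition of contractile force.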

For test [1], the species on record is Canis familiaris. The test can be described thus: Antiarrhythmic activity estimated by using the ouabain intoxicated dog model and the active dose of base in ouabain dog was reported. Type of test: functional, Canis lupus familiaris, Heart. In short, it runs like this: (§1)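 Dogs; ECG lead II recorded. Ouabain given iv as boluses of 40 µg/kg, then 20 µg/kg 30 min later, then 10 µg/kg every 15 min until a stable ventricular arrhythmia (>95% ectopic ventricular complexes) persisted 15 min. Test drug infused iv at 0.5 mg/kg per min until normal sinus rhythm held at least 10 min. Active dose is the mean of experiments ± SEM.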

The species named for test [2] is Canis familiaris. The test can be described thus: Dose at which ouabain dog failed to produce normal sinus rhythm. Type of test: functional, Canis lupus familiaris. The procedure, abridged:
as §1

Test [3] concerns Canis familiaris. The test can be described thus: Antiarrhythmic activity estimated by using the ouabain intoxicated dog model and the active dose of base in ouabain dog was reported at a dose of 20 mg/kg; Not effective. Type of test: functional, organism-based. Also on record: dose 20 mg/kg. The following applies: Canis lupus familiaris, Heart. The procedure, abridged: as §1
In test [4] the test system is Canis familiaris. The test can be described thus: Antiarrhythmic activity estimated by using the ouabain intoxicated dog model and the active dose of base in ouabain dog was reported. at a dose of 10 mg/kg; Not effective. Also on record: dose 10 mg/kg. The format is functional, organism-based. The note with it: Canis lupus familiaris, Heart. The procedure, abridged: as §1

Test [5] is filed under the species Canis familiaris. As to the kind of experiment: Antiarrhythmic activity estimated by using the ouabain intoxicated dog model and the active dose of base in ouabain dog was reported; Not effective. The note with it: Canis lupus familiaris; Heart. The format is functional, organism-based. In short, it runs like this: as §1
For test [6], the species on record is Canis familiaris. The test can be described thus: Dose at which ouabain dog caused ventricular flutter. Type of test: functional, Canis lupus familiaris, Heart. The procedure, abridged:
as §1

Compound `CN(C(=O)c1ccccc1)c1cc(CN2CCCC2)c(O)c(CN2CCCC2)c1` returned an Inhibition in the test listed under Cavia porcellus of 5%. Moreover, the Dose in the test filed under Canis familiaris [1] was 16.2 mg/kg.

Turning to `O=S(=O)(Nc1cc(CN2CCCC2)c(O)c(CN2CCCC2)c1)c1ccccc1`, the Dose in the test filed under Canis familiaris [1] was 10 mg/kg.

Compound `COc1ccc(C(=O)c2cc(CN3CCCC3)c(O)c(CN3CCCC3)c2)cc1` registered an Inhibition in the test filed under Cavia porcellus of 12%. For the same compound, the Dose in the test filed under Canis familiaris [1] is 4.5 mg/kg.

`Cc1ccccc1NC(=O)c1cc(CN2CCCC2)c(O)c(CN2CCCC2)c1`: the Dose in the test listed under Canis familiaris [1] was 2.9 mg/kg.

Regarding `Oc1c(CN2CCCC2)cc(Nc2ncnc3ccccc23)cc1CN1CCCC1` [CHANGROLIN], the Inhibition in the test filed under Cavia porcellus came to 43%. In the test listed under Canis familiaris [1], the Dose was 5.5 mg/kg.

In turn, `O=C(Nc1ccccc1)c1cc(CN2CCCC2)c(O)c(CN2CCCC2)c1` came in with an Inhibition in the test listed under Cavia porcellus of 31%. Further, the Dose in the test filed under Canis familiaris [1] was 2.8 mg/kg.

For `Oc1c(CN2CCCC2)cc(Nc2ccccc2)cc1CN1CCCC1`, the results for the Dose in the test filed under Canis familiaris [1] and in the test listed under Canis familiaris [2] were 5 mg/kg and 17.5 mg/kg, respectively.

Turning to `O=C(Nc1nccs1)c1cc(CN2CCCC2)c(O)c(CN2CCCC2)c1`, the DOSE result in the test on Canis familiaris [3] was “inactive”.

`O=C(c1cc(CN2CCCC2)c(O)c(CN2CCCC2)c1)c1cc(CN2CCCC2)c(O)c(CN2CCCC2)c1`: the DOSE result in the test on Canis familiaris [4] is “inactive”.

Consider `Cc1ccccc1C(=O)Nc1cc(CN2CCCC2)c(O)c(CN2CCCC2)c1`, for which the Dose in the test listed under Canis familiaris [1] is 2.7 mg/kg.

Turning to `O=C(Nc1cc(CN2CCOCC2)c(O)c(CN2CCOCC2)c1)c1ccccc1`, the Dose in the test filed under Canis familiaris [1] is 16.5 mg/kg.

The compound `Cl.Oc1c(CN2CCCC2)cc(Cc2ccccc2)cc1CN1CCCC1` gave an Inhibition in the test filed under Cavia porcellus of 14.3%. The DOSE entry in the test filed under Canis familiaris [5] is “inactive”.

As for `Cc1cccc(C)c1C(=O)Nc1cc(CN2CCCC2)c(O)c(CN2CCCC2)c1`, the Dose in the test filed under Canis familiaris [1] is 3.2 mg/kg.

On to `O=C(Nc1cc(CN2CCCC2)c(O)c(CN2CCCC2)c1)c1ccccc1`, for which the Dose in the test filed under Canis familiaris [1] is 3.4 mg/kg.

Regarding `O=C(c1ccc(Cl)cc1)c1cc(CN2CCCC2)c(O)c(CN2CCCC2)c1`, the Dose in the test listed under Canis familiaris [1] is 4.8 mg/kg.

With `CC(C)N(CCC(C(N)=O)(c1ccccc1)c1ccccn1)C(C)C` (configuration not stated) [DISOPYRAMIDE], in the test listed under Cavia porcellus, the Inhibition is 81%. For the same compound, the Dose in the test filed under Canis familiaris [1] is 4.4 mg/kg.

Turning to `CCN(CC)CCNC(=O)c1ccc(N)cc1.Cl` [PROCAINAMIDE HYDROCHLORIDE], in the test listed under Cavia porcellus, the Inhibition is given as 0%. Moreover, the Dose in the test listed under Canis familiaris [1] was 29 mg/kg.

Take `O=C(Nc1cc(CN2CCCCC2)c(O)c(CN2CCCCC2)c1)c1ccccc1`: the Inhibition in the test listed under Cavia porcellus is listed as 33%. Moreover, in the test listed under Canis familiaris [1], the Dose was 3 mg/kg.

In the case of `Cl.Oc1c(CN2CCCC2)cc(OCc2ccccc2)cc1CN1CCCC1`, in the test listed under Cavia porcellus, the Inhibition turned out to be 62%. In addition, the Dose in the test filed under Canis familiaris [1] is 2 mg/kg.

The compound `O=C(c1ccccc1)c1cc(CN2CCCC2)c(O)c(CN2CCCC2)c1` yielded an Inhibition in the test filed under Cavia porcellus of 9%. Besides, the Dose in the test filed under Canis familiaris [1] was 2.4 mg/kg.

Take `O=C(Nc1ccccc1)Nc1cc(CN2CCCC2)c(O)c(CN2CCCC2)c1`: the Dose in the test listed under Canis familiaris [1] is 3.6 mg/kg.

`Cc1cccc(C)c1NC(=O)c1cc(CN2CCCC2)c(O)c(CN2CCCC2)c1`: the Dose in the test filed under Canis familiaris [1] is 4.5 mg/kg.

In the test listed under Cavia porcellus, `C=C[C@H]1CN2CC[C@H]1C[C@@H]2[C@@H](O)c1ccnc2ccc(OC)cc12` [QUINIDINE] showed an Inhibition of 62%. Also, in the test filed under Canis familiaris [1], the Dose was 10.5 mg/kg.

Consider `O=C(/C=C/c1ccccc1)Nc1cc(CN2CCCC2)c(O)c(CN2CCCC2)c1`, for which the results for the Dose in the test filed under Canis familiaris [1] and in the test filed under Canis familiaris [6] were 14 mg/kg and 8 mg/kg, respectively.

The Inhibition is the change of the read-out against control, counted positive when it falls. A low value points to a weak effect.
